Laboratory results reported in PubChem BioAssay AID489000 (The Scripps Research Institute Molecular Screening Center, 2010).
Activity calls are given as the source filed them.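 The calls were made as follows: active = IC50 for blocking EBNA-1 binding to its DNA probe at or below 10 µM; inactive = the rest.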

Biological target: Epstein-Barr virus nuclear antigen 1 (EBNA-1) DNA-binding domain
Experiment: blockers of EBV EBNA-1 DNA binding, IC50 – biochemical, fluorescence polarization, dose response, powder samples, late-stage follow-up (AID 489000)
Settings: Recombinant EBNA-1 DBD, Cy5-DNA fluorescence polarization
Method in brief: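 assay system = EBNA-1 DNA-binding region, aa 448-610, recombinant from E. coli | times = 30 min pre-mix, 1 h with compound, RT | medium = Tris/NaCl buffer, pH 7.4 | technique = Cy5 fluorescence polarization | replicates = triplicate | reagent = 10 nM Cy5-tagged hairpin DNA probe, 36 bp | benchmarks = high control without EBNA-1, low control with EBNA-1 only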

IC50	Compound
> 16.4 µM (inactive)	COc1ccc(-n2nnnc2SCC(=O)c2cc(C)n(CC3CCCO3)c2C)cc1 (centres undefined)
> 148 µM (inactive)	Cc1cc(C(=O)CSc2nnnn2C)c(C)n1CC1CCCO1 (centres undefined)
> 148 µM (inactive)	CS(=O)(=O)c1ccc2nc(NC(=O)c3cccc(F)c3)sc2c1
> 148 µM (inactive)	Cc1cc(C(=O)CSc2nnnn2-c2ccc(Cl)cc2)c(C)n1CC1CCCO1 (centres undefined)
inactive	Cc1cc(C(=O)CSc2nnnn2C2CC2)c(C)n1CC1CCCO1 (centres undefined)
inactive	Cc1cccc(C(=O)Nc2nc3ccc(S(C)(=O)=O)cc3s2)c1
> 148 µM (inactive)	COCCn1c(C)cc(C(=O)CSc2nnnn2-c2ccccc2)c1C
> 148 µM (inactive)	COc1ccc2nc(NC(=O)c3ccc(C)c(C)c3)sc2c1
> 148 µM (inactive)	Cc1cccc(-n2nnnc2SCC(=O)c2cc(C)n(CC3CCCO3)c2C)c1 (centres undefined)
> 148 µM (inactive)	O=C(CSc1nnnn1-c1ccccc1)c1ccn(CC2CCCO2)c1 (centres undefined)
inactive	COc1ccc(C(=O)Nc2nc3ccc(S(C)(=O)=O)cc3s2)cc1
inactive	COc1cccc(C(=O)Nc2nc3ccc(S(C)(=O)=O)cc3s2)c1
> 148 µM (inactive)	Cc1ccc(C(=O)Nc2nc3cc(F)ccc3s2)cc1C
> 148 µM (inactive)	Cc1ccc(C(=O)Nc2nc3cc(Br)ccc3s2)cc1C
> 148 µM (inactive)	COc1ccccc1C(=O)Nc1nc2ccc(S(C)(=O)=O)cc2s1
inactive	Cc1cc(C(=O)CSc2nnnn2-c2ccccc2)c(C)n1C
inactive	CS(=O)(=O)c1ccc2nc(NC(=O)c3ccc(Cl)cc3)sc2c1
> 148 µM (inactive)	Cc1ccccc1C(=O)Nc1nc2ccc(S(C)(=O)=O)cc2s1
> 148 µM (inactive)	Cc1cc(C(=O)CSc2nnnn2-c2ccccc2)c(C)n1Cc1cccs1
> 148 µM (inactive)	CS(=O)(=O)c1ccc2nc(NC(=O)c3ccccc3F)sc2c1
> 148 µM (inactive)	CS(=O)(=O)c1ccc2nc(NC(=O)c3ccccc3Cl)sc2c1
> 148 µM (inactive)	Cc1cc(C(=O)CSc2nnnn2-c2cccc(F)c2)c(C)n1CC1CCCO1 (centres undefined)
> 148 µM (inactive)	COc1ccc2sc(NC(=O)c3ccc(C)c(C)c3)nc2c1
> 148 µM (inactive)	Cc1ccc(C(=O)Nc2nc3ccc(S(C)(=O)=O)cc3s2)cc1
> 148 µM (inactive)	COc1cccc2sc(NC(=O)c3ccc(C)c(C)c3)nc12
> 148 µM (inactive)	CCn1c(C)cc(C(=O)CSc2nnnn2-c2ccccc2)c1C
> 148 µM (inactive)	Cc1ccc(C(=O)Nc2nc3ccc(Br)cc3s2)cc1C
> 148 µM (inactive)	CS(=O)(=O)c1ccc2nc(NC(=O)c3cccc(Cl)c3)sc2c1
> 148 µM (inactive)	Cc1ccccc1-n1nnnc1SCC(=O)c1cc(C)n(CC2CCCO2)c1C (centres undefined)
